Screens from PubChem BioAssay.
Sampled rows, rich in hits. Any-hit rate of the full collection: about 0.59%.
OXTR agonist: human OXTR agonists, primary screen, fluorescence, CHO-OTR cells, Fluo-8 calcium | Oxytocin receptor (Homo sapiens), P30559 | Fluo-8 calcium fluorescence; normalized: DMSO 0%, oxytocin 100% | activation, % at 3 µM | 320,000 compounds, 0.32% hits | AID 2435, 2010;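 active = activation above the mean of all tested compounds plus 3 SD, cutoff set per screening run, cut at about 20% in these data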;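 note: peak over basal fluorescence ratio from a 100 s FLIPR kinetic read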
Target sequence (P30559 whole entry, looked up): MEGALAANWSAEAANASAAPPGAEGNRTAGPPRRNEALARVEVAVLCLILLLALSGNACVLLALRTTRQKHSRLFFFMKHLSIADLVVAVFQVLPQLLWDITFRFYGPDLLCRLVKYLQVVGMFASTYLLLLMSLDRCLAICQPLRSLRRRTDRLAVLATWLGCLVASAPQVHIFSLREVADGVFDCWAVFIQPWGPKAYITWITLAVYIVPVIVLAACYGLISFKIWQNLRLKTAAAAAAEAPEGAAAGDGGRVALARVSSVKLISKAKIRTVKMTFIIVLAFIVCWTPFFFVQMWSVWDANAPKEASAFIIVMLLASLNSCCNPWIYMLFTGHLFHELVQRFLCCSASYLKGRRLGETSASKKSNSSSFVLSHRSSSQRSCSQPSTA
TRPN1 ag: zebrafish TRPN1 channel agonists, primary screen, cell-based, HEK293, calcium fluorescence; HEK293 zebrafish TRPN1-YFP, Fluo-8 calcium fluorescence; 100% = response to 87 µM carbachol; activation, % at 3 µM; 220,000 compounds, 0.18% hits;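 active = activation above its plate's cutoff, the mean activation of test wells on that plate plus 3 SD, cut at about 19% in these data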;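 note: 0% = DMSO alone and 100% = 87 µM carbachol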
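Material: zebrafish TRPN1-YFP in HEK293 cells. Doses: one dose of 3 µM, 0.3% DMSO. Incubation: dye 1 h 37 °C plus 30 min RT. Measured by: intracellular calcium fluorescence with Fluo-8.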
TRPML3 agonist: human TRPML3 channel agonists, primary screen, cell-based, HEK293 TRPML3-YFP, Fluo-8 calcium fluorescence, 3 µM; Mucolipin-3 (Homo sapiens), Q8TDD5; 100% = the carbachol control signal; activation, % at 3 µM; 220,000 compounds, 0.29% hits; AID 1448, 2008;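 active = activation above its plate's cutoff, the mean activation of the plate's test wells plus 3 SD, cut at about 12% in these data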;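 note: 0% = DMSO only wells and 100% = carbachol wells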
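Test system: TRPML3-YFP stable HEK293 cells. Doses: single point at 3 µM. Incubation: dye loading 1 h 37 °C then 30 min ambient, 125 s read. Signal: Fluo-8 calcium dye fluorescence, ex 470-495, em 515-575 nm. Measure: percent activation from peak-to-basal fluorescence ratio, scaled between DMSO and carbachol.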
V1aR counter: agonists of human V1a receptor, primary screen, counter-screen for OXTR agonist project, fluorescence, CHO-V1R cells; activation, % at 3 µM; Vasopressin V1a receptor (Homo sapiens), P37288; 320,000 compounds, 0.25% hits; AID 2797, 2010; Fluo-8 calcium fluorescence, agonist mode; 0% DMSO, 100% 3 nM vasopressin;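 active = activation above the mean activation of all tested compounds plus 3 SD, per screening run, cut at about 20% in these data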;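 note: signal is peak over basal fluorescence ratio across a 100 second FLIPR read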
OXTR potentiator: human OXTR potentiators, primary screen, fluorescence, CHO-OTR cells, Fluo-8 calcium; Oxytocin receptor (Homo sapiens), P30559; Fluo-8 calcium fluorescence, potentiator mode; 0% = oxytocin EC15, 100% = EC100; activation, % at 3 µM; 320,000 compounds, 0.061% hits;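 active = activation above that plate's cutoff, the mean activation of tested compounds plus 3 SD, cut at about 6.6% in these data, passing the limit was not always enough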;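 note: 100% uses oxytocin at 75 nM as the full agonist control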
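Material: human OTR in CHO cells. Compound: 3.0 µM, one dose. Timing: compound 6 min at room temperature before oxytocin, 100 s read. Evaluation: % activation of max/min ratio relative to oxytocin controls. Replication: single well per compound, singlicate. Signal: Fluo-8 calcium dye fluorescence.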
The depositor's hits bear a star; · = not tested or not shown; ! = a repeat was not active.

SMILES	OXTR agonist	TRPN1 ag	TRPML3 agonist	V1aR counter	OXTR potentiator
CC(C)Cc1ccc([C@H](C)C(=O)O)cc1	1	·	·	0	-8
CCOc1ccc(/C=C2\CCCc3c2nc2ccccc2c3C(=O)O)cc1OC	100*	·	·	135*	-17
CC1(c2ccc(Cl)cc2)NC(=O)N(CC(=O)N2CCc3ccccc32)C1=O (centres undefined)	40*	·	·	28*	-13
CC(CCC(C)C(C)(C)C)[C@@H]1CC[C@H]2C3C[C@H](OS(O)(=S)=S)[C@H]4C[C@H](OS(O)(=S)=S)[C@@H](OS(O)(=S)=S)C[C@]4(C)[C@H]3CC[C@]12C (some centres undefined) (tested in a mixture with another compound)	58*	·	·	71*!	-13
Cc1cc(C=O)c(C)n1-c1ccc(N2CCCCC2)c([N+](=O)[O-])c1	4	3	2	7	-32
Cc1nnc(NC(=O)c2sc3nc(-c4cccs4)cc(C(F)(F)F)c3c2N)s1	98*	7	3	44*	-13
N=c1c2c(-c3ccccc3)c(-c3ccccc3)n(Cc3ccco3)c2ncn1Cc1ccccc1	21*	0	1	23*	-19
COc1ccc(C2C=C(c3ccccc3)Nc3nc(CCCO)nn32)cc1 (centres undefined)	-1	0	0	-1	-15
CC1CCCN(C(=O)c2ccc(NC(=O)CC3SC(N4CCCC4)=NC3=O)cc2)C1 (centres undefined)	-1	·	·	-1	-6
CCN1CCN(c2ccc(S(=O)(=O)N3CCCCC3)cc2NC(=O)Cc2ccc(Cl)c(Cl)c2)CC1	86*	·	·	49*	-18
C#CCOCCOCCOCCNc1nc(N2CCN(C(=O)CCCCCCCCCCNC(=O)[C@H]([C@@H](C)CC)n3cc(CCCCCN)nn3)CC2)nc(N2CCN(C(=O)CCCCCCCCCCNC(=O)[C@@H]([C@H](C)CC)n3cc(CCCCCN)nn3)CC2)n1	19	·	·	27*	-16
CCCOc1ccc(C(=O)NNC(=S)NC(=O)c2ccco2)cc1	95*	44*	41*	98*	-21
CC(=O)Oc1c(S(=O)(=O)c2ccc(C)cc2)c(C)nn1C(C)(C)C	-2	1	3	-1	-8
Cc1ccc(C(=O)NNC(=S)NC(=O)c2ccccc2)cc1	88*	·	·	96*	-19
CC(=O)Oc1c(C)cc(Cl)cc1C(=O)Nc1ccc([N+](=O)[O-])cc1Cl	16	26*	9	13	-17
CC(C)=CCC[C@](C)(O[C@@H]1O[C@H](CO[C@@H]2O[C@H](CO)[C@@H](O)[C@H](O)[C@H]2O)[C@@H](O)[C@H](O)[C@H]1O)C1CC[C@]2(C)C1C(=O)CC1[C@@]3(C)CC[C@H](O[C@H]4O[C@@H](CO)[C@H](O)[C@@H](O)[C@@H]4O)C(C)(C)C3CC[C@]12C (some centres undefined)	1	·	·	1	-2
O=C1c2cccc3c(N4CCCCC4)ccc(c23)C(=O)N1c1ccc(Cl)cn1	·	6	6	·	·
C=CCn1c(=O)[nH]c2nc3cc(N=CN(C)C)c(C)cc3nc2c1=O	17	27*	9	13	-9
CC(=O)c1sc(NC(=O)Cc2c(F)cccc2Cl)nc1C	-1	·	·	-1	-2
O=C(Nc1csc([N+](=O)[O-])c1)Nc1c(Cl)cccc1Cl	7	6	1	5	-7
CNc1ccc2c3c(cccc13)C(=O)N(C)C2=O	192*	·	·	314*	-26
C=CCn1c(SCC)nc(O)cc1=O	29*	1	1	60*	-5
Nc1c(C(=O)NCc2ccccc2)nnn1Cc1ccccc1	2	0	0	4	-7
CCOc1cc(CNCc2ccccc2)ccc1OCc1ccc(Cl)cc1	26*	·	·	28*	-20
COc1cc(N2CCCC2)c(OC)cc1/C=C1/NC(=S)NC1=O	48*	60*	17*	36*	-9
SMILES	OXTR agonist	TRPN1 ag	TRPML3 agonist	V1aR counter	OXTR potentiator
Cc1cc(C(=O)Nc2c(C)nn(Cc3c(Cl)cccc3Cl)c2C)no1	0	0	1	1	1
CN(C)CCCNc1nc(N)c([N+](=O)[O-])c(NC2CCCCC2)n1	2	·	·	0	-1
CCOC(=O)c1ccc(NC(=S)N2CCSC2c2ccc(Br)cc2)cc1 (centres undefined)	48*	10	6	37*	-14
CC1CN(S(=O)(=O)c2csc(C(=O)Nc3ccccc3)c2)CC(C)O1 (centres undefined)	-1	·	·	4	-9
Cc1ccc(SCC(=O)Nc2cc([N+](=O)[O-])ccc2O)cc1	18	24*	19*	12	-27
Cn1c(=O)c(C(=O)NNC(=O)c2cccc(Cl)c2)c(O)c2ccccc21	1	·	·	0	-1
N=C1/C(=C\c2coc3ccc(O)cc3c2=O)C(=O)N=C2SC=CN12	47*	84*	18*	42*	-26
CCCCN1C(=O)/C(=C/C=C2/CC(C)(C)CN2C)SC1=S	52*	26*	14*	66*	-20
O=C(COC(=O)[C@H](Cc1ccccc1)NC(=O)c1ccco1)Nc1ccccc1	0	·	·	1	-4
CC(=O)Oc1ccc(-c2ccc(C(=O)OCC(=O)N(C)CC(=O)Nc3ccccc3Cl)cc2)cc1	11	·	·	9	-8
N=c1n(Cc2ccccc2)c2ccccc2n1CC(O)COc1ccccc1 (centres undefined)	9	1	0	7	-5
CC(C)OC(=O)c1c2c(n3ccccc13)C(=O)c1ccccc1C2=O	25*	10	5	31*	-17
CCOc1cccc2sc(N(CCCN(C)C)C(=O)c3ccc(S(=O)(=O)N4CCc5ccccc5C4)cc3)nc12	25*	·	·	35*	-16
Cc1ccc(C(=O)NC(=S)NNC(=O)c2ccccc2)cc1	82*	·	·	89*	-23
COC(=O)c1c(NC(=O)COC(=O)c2ccc(C)s2)sc2c1CCCCC2	0	2	2	1	-3
Cc1ccc(Cn2nnc(C(=O)Nc3cccc(C)c3C)c2N)cc1	38*	36*	17*	38*	-10
CN1CCC(N(C)S(=O)(=O)c2ccc(NC(=O)COc3ccc(Cl)cc3)cc2)CC1	25*	·	·	24*	-10
